From PubChem BioAssay
Only some compounds are listed: those with a hit (about 1.5% of all), similar ones and a draw of the others.
ABCB1 block: ABCB1 efflux pump inhibitors, primary screen, cell-based, multiplex, flow cytometry, ABCG2 counter-screen; inhibition, % at 6.6 µM; AID 1326, 2008; CCRF-Adr cells, JC-1 efflux; hit rate 0.067% among 190,000; in the data active = inhibition above about 40%;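 note: 0% = vehicle and 100% = reference inhibitor; higher value means more JC-1 retained so stronger ABCB1 efflux block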
EP2 modulator: EP2 receptor modulators, cAMP readout, primary screen, cell-based, HTRF cAMP, PGE2 stimulation. Prostaglandin E2 receptor EP2 subtype (Homo sapiens), P43116. EP2-expressing cells, cAMP HTRF FRET, PGE2 co-stimulation. induction, % at 25 µM. hit rate 0.83% among 260,000. AID 940, 2007;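 active = compounds whose cAMP rise, as percent of the full-agonist control response, exceeds 60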;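 note: rat C6 glioma line stably carrying human EP2 under a CMV promoter; the protocol text gives 20 µM as final concentration; 100% = response of wells given 1 µM PGE2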
EP2 antag: human EP2 receptor antagonists, primary screen, TR-FRET cAMP, C6 glioma cells; Prostaglandin E2 receptor EP2 subtype (Homo sapiens), P43116; C6 glioma cells expressing human EP2; cells stimulated with saturating PGE2; inhibition, % at 25 µM; hit rate 0.52% among 260,000; AID 1422, 2008;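 active = percent inhibition above 40 after rounding to a whole number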;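 note: rat C6 glioma host cells with rolipram phosphodiesterase inhibitor present; the protocol text gives 20 µM as final concentration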
ABCG2 block: ABCG2 efflux pump inhibitors, primary screen, multiplex with ABCB1, IgMXP3 cells, flow cytometry; Broad substrate specificity ATP-binding cassette transporter ABCG2 (Homo sapiens), Q9UNQ0; JC-1 efflux; inhibition, % at 6.6 µM; hit rate 0.1% among 190,000; AID 1325, 2008;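 active = inhibition above 80%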;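 note: 0% = DMSO and 100% = nicardipine control wells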
Target sequence (Q9UNQ0 whole entry, looked up): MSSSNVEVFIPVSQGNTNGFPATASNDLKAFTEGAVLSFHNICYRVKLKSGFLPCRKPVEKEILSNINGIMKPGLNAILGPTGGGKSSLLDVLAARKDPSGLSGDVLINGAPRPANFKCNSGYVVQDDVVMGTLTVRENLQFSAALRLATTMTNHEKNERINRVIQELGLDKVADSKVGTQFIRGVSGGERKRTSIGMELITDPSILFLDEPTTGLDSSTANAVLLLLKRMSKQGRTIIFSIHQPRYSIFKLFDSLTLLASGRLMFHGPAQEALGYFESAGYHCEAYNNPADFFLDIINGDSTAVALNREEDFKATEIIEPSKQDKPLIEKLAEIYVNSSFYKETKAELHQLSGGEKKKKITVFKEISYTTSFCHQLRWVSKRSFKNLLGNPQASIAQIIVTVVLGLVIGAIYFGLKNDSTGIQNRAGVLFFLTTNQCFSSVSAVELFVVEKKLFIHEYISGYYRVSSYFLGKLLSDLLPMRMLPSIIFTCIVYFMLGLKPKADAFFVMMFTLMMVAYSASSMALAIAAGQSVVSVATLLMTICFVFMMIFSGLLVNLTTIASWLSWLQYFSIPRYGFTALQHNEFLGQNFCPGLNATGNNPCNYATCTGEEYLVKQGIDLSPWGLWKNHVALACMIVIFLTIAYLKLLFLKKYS
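System: two drug-resistant human cell lines, ABCG2 and ABCB1; controls: nicardipine high and DMSO low controls; times: 10 min exposure at 25 °C with rotation, no wash; detection: flow cytometry of retained JC-1 fluorescence; read-out basis: percent efflux inhibition, scaled nicardipine 100% to DMSO 0%; doses: one concentration, 6.6 µM final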
RBBP9 inhibitor: human RBBP9 inhibitors, primary screen, biochemical, fluorescence polarization, FP-Rh probe, HTS; hit rate 0.2% among 220,000; recombinant RBBP9; inhibition, % at 7.94 µM; Serine hydrolase RBBP9 (Homo sapiens), O75884;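 active = inhibition above the campaign mean of all tested compounds plus 3 SD, cut at about 14% in these data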;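 note: plate controls were DMSO wells with RBBP9 for no effect and wells lacking RBBP9 protein for full effect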
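Test system: recombinant human RBBP9; Timing: 30 min then 45 min, 25 °C; Detection: fluorescence polarization; Control set: RBBP9 with DMSO as uninhibited control, no-protein wells as full inhibition; Compound dosing: one concentration, 7.94 µM nominal, 0.794% DMSO; Probe or stimulus: FP-Rh activity-based probe, 375 nM before mixing.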
EP2 cAMP induct: cAMP induction in EP2, EP4, beta2-AR and parental cells, confirmation, counter-screen for EP2 modulator project, cell-based, five parallel assays, C6 glioma, HEK293 | cAMP HTRF induction; plus low (about EC15) PGE2 agonist | shares compounds with EP2 modulator | calls only at 20 µM (by protocol) | hit rate 47% among 1,300;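 active = cAMP induction above 50% in the main assay while under 30% in all four parallel counter assays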;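 note: rat C6 glioma cells stably expressing human EP2 receptor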
Active calls of the source: *; i = inactive; / = no result given; + = active, no number; ! = not active in a repeat.

SMILES	ABCB1 block	EP2 modulator	EP2 antag	ABCG2 block	RBBP9 inhibitor	EP2 cAMP induct
CCC(C)(C(=O)NC1CCCCC1)N(C(=O)C1CCC(=O)N1)c1ccccc1 (configuration not stated)	0	67*	7	0	-4	i
CCOC(=O)c1ccccc1NC1c2ccccc2C(=O)N1c1ccc(C)cn1 (configuration not stated)	1	52	6	2	-9	/
CCc1nc2c(cnn2-c2ccc(Cl)cc2)c(=O)n1-c1ccc(OC)cc1	1	81*	17	9	7	i
COc1ccc(-c2ccc(=O)n(C[C@H](C)NC(=O)c3ccc(=O)[nH]n3)n2)cc1	/	-52	/	/	/	/
O=S(=O)(O)c1cccc(N=Nc2c(O)ccc3ccccc23)c1	/	-7	2	/	-2	/
Cc1nc(NCc2cccnc2)c2nnn(Cc3ccccc3)c2n1	/	-25	7	/	/	/
CCOC(=O)c1sc2nc3c(SCC(=O)O)cc(C(=O)c4cc(F)ccc4O)cn3c(=O)c2c1C	-1	77*	6	-3	-24	+
COc1ccccc1/C=C(/C(=O)OCC(=O)Nc1ccccc1C(C)C)c1ccccc1	1	68*	10	14	-5	+
CCC1C/C(=C/c2ccco2)C(=O)/C(=C/c2ccco2)C1 (configuration not stated)	3	68*	8	-3	-7	i
Cc1ccc(NCc2nnc(SCC(=O)O)n2Cc2ccccc2)cc1Cl	0	21	3	-1	3	/
COc1ccccc1CNc1cc(C)ccc1C	-2	66*	23	-1	-8	i
Cc1cccc(-c2nc(=S)c3c(n2Cc2ccco2)CCCC3)c1	0	66*	7	1	-3	i
COc1ccc(C2(C(=O)N3CCCC3c3nc(-c4cccnc4)n[nH]3)CCCC2)cc1 (configuration not stated)	/	2	6	/	/	/
Cn1c(=O)c(N)c2c3c(c(Br)ccc31)C(=O)c1ccccc1-2	/	-44	14	/	0	/
CCOC(=O)c1c(C)nc2ccccc2c1-c1ccccc1	1	85*	5	20	-1	+
COC(=O)CSc1nnc(-c2cccnc2)n1-c1ccc(C)cc1	/	1	13	/	/	/
Cc1ccc(CSc2ncnc3c2cnn3Cc2ccccc2)cc1C	0	66*	5	1	1	i
Cc1cc(C(=O)Nc2cccc(/C=C/C(=O)O)c2)c(C)o1	0	99*	3	0	-4	+
CCCC(NC(=O)CCl)c1ccccc1 (configuration not stated)	0	28	5	4	-5	/
COc1ccc(CN(Cc2cc3ccc(OC)cc3[nH]c2=O)C(=O)c2cccs2)cc1	/	-23	8	/	/	/
CCC(c1nnnn1C1CCCCC1)N(Cc1cc2cccc(C)c2[nH]c1=O)C1CCCCC1 (configuration not stated)	/	17	7	/	/	/
C(=Nc1ccc2c(c1)Cc1ccccc1-2)c1ccccn1	/	-21	11	/	/	/
CN(CC(=O)Nc1ccccc1Oc1ccccc1)Cc1ccccc1F	0	67*	4	0	-4	+
Cc1cccc(OCC(=O)Nc2ccccc2-c2ccccc2)c1	1	71*	6	9	-2	+
CCOc1ccccc1NC(=O)C(OC(=O)c1ccc(O)cc1)c1ccccc1 (configuration not stated)	1	0	9	23	-17	/
SMILES	ABCB1 block	EP2 modulator	EP2 antag	ABCG2 block	RBBP9 inhibitor	EP2 cAMP induct
Nc1ccccc1CCCC(=O)O	/	107*	12	/	/	i
COc1ccc(OC)c(C(C)NC(=O)C2CCN(c3nc4ccccc4n3C)CC2)c1 (configuration not stated)	/	-44	4	/	/	/
Cc1ccc(NCc2n[nH]c(=S)n2Cc2ccccc2)cc1Cl	-1	55	6	-2	-1	i
CCOC(=O)C1=C(C)NC(C)=C(C(=O)OC)C1c1cccc(Cl)c1Cl (configuration not stated)	1	65*!	9	9	-8	i
COc1ccc2[nH]c(=O)cc(C(=O)O)c2c1	0	9	7	-1	5	/
C=CCn1c2cc(C)sc2c2cnn(Cn3nnc4ccccc43)c(=O)c21	/	-4	/	/	/	/
CCOC(=O)c1ccccc1NC(=O)COc1ccccc1	-1	79*	8	12	-3	i
O=C(Cn1nc(-c2cccnc2)oc1=O)N1CCCc2ccccc21	/	-10	/	/	/	/
Cc1ccc(S(=O)(=O)/N=C(/NC(=S)Nc2ccccc2)c2ccccc2)cc1	0	24	12	-1	-14	/
Cn1c(=O)c2c(nc(SCC(=O)N3CCc4ccccc4C3)n2C)n(C)c1=O	0	82*	8	2	-6	i
O=C(Nc1nnc(SCC(=O)N(C2CCCCC2)C2CCCCC2)s1)C1CCC1	/	41	4	/	/	/
COc1ccc(C2CCN(C(=O)Cc3cc(OC)c(OC)c(OC)c3)CC2)cc1	/	-51	8	/	/	/
CCCN(C(=O)c1cccc(OC)c1OC)c1nnc(-c2cccnc2)s1	/	-40	8	/	/	/
C=CCOc1ccc2c(c1)C(=NO)c1cc(OCC=C)ccc1-2	0	83*	8	25	-17	+
O=S(=O)(Nc1nc2ccccc2nc1N1CCc2ccccc2C1)c1ccc(Br)cc1	2	5	7	-1	-8	/
O=S(=O)(C=C(c1ccccc1)c1ccccc1)c1ccccc1	1	77*	14	3	-2	+
Cn1c(=O)c2c(nc(Oc3ccc4c(c3)OCO4)n2Cc2ccc(F)cc2)n(C)c1=O	2	22	3	5	-9	/
CCOC(=O)c1c(NC(=O)c2cccs2)sc2c1CCN(C(=O)OCC)C2	4	52	13	6	4	+
O=C(CSCc1c(Cl)cccc1Cl)Nc1ccccc1-c1ccccc1	1	75*	6	1	-9	i
CCC1Oc2ccc(C)cc2N(Cc2cccc(C)c2)C1=O (configuration not stated)	0	75*	6	17	-1	+
